Experimental data published in ChEMBL document CHEMBL1132289, “Novel potent and selective central 5-HT3 receptor ligands provided with different intrinsic efficacy. 2. Molecular basis of the intrinsic efficacy of arylpiperazine derivatives at the central 5-HT3 receptors” (J Med Chem, 1999).

How the values were obtained:
[1] = target: T1, 5-hydroxytryptamine receptor 1A (Rattus norvegicus, UniProt P19327); assay: Binding affinity against 5-hydroxytryptamine 1A receptor of rat hippocampus tissue.; format: tissue-based
T1 sequence (P19327 whole entry): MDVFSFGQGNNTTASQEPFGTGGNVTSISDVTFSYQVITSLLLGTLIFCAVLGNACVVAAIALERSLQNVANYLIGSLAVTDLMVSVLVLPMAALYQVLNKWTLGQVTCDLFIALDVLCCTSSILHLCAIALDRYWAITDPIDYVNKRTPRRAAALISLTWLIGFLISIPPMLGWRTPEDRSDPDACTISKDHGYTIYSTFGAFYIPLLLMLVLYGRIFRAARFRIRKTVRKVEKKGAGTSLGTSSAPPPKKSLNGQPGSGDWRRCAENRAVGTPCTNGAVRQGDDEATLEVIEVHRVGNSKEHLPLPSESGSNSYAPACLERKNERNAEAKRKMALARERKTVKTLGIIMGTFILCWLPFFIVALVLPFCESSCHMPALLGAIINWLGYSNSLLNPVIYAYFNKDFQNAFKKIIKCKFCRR
Summary of the method: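 Rat tissue homogenized in ice-cold 50 mM Tris HCl, resuspended in 50 mM Tris HCl pH 7.4. [3H]8-OH-DPAT 0.5 nM final, 4 mg tissue/sample, 0.5 mL incubation. Stopped by vacuum filtration through GF/B filters, scintillation counting. Mean ± SEM of three determinations.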

[2] = target: T2, 5-hydroxytryptamine receptor 1B (Rattus norvegicus, UniProt P28564); assay: Binding affinity against 5-hydroxytryptamine 1B receptor of rat striatum.; format: tissue-based
[3] = target: T3, Serotonin 3 (5-HT3) receptor (Rattus norvegicus) (UniProt P35563+Q9JJ16); assay: Intrinsic efficacy for rat 5-hydroxytryptamine 3 receptor; format: protein-complex assay; details: filed as antagonist
[4] = target: T4, Serotonin 3 (5-HT3) receptor (Rattus norvegicus, UniProt P35563+Q9JJ16); assay: Inhibition of [3H]granisetron binding to 5-hydroxytryptamine 3 receptor of rat cortical membrane
T4 sequence (P35563 whole entry): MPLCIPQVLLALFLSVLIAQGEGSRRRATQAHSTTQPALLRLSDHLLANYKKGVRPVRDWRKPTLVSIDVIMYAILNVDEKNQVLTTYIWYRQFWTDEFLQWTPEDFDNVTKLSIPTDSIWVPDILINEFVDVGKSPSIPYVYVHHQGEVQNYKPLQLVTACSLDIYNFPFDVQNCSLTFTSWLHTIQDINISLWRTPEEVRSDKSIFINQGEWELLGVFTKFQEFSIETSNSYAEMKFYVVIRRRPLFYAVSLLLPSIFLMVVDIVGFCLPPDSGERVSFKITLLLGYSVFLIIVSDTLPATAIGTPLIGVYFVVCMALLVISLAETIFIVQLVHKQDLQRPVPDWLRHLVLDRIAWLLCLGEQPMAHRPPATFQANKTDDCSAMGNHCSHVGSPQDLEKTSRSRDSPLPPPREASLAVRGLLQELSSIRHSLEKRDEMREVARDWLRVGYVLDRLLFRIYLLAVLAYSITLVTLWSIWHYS
T4 sequence (Q9JJ16 whole entry): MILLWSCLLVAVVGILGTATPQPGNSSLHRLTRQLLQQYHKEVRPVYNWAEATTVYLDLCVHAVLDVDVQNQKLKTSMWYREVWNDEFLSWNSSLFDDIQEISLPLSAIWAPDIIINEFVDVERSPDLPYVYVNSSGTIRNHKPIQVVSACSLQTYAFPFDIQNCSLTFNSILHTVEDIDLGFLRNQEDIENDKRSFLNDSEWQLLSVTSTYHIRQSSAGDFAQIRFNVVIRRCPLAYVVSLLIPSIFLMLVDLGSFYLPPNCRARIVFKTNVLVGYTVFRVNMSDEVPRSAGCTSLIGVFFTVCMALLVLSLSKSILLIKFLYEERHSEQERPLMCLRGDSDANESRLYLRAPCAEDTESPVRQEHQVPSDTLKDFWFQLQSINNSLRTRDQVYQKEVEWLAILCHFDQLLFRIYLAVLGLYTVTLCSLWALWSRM

[5] = target: T5, 5-hydroxytryptamine receptor 2C (Rattus norvegicus, UniProt P08909); assay: Binding affinity against 5-hydroxytryptamine 2C receptor of rat cortex.
T5 sequence (P08909 whole entry): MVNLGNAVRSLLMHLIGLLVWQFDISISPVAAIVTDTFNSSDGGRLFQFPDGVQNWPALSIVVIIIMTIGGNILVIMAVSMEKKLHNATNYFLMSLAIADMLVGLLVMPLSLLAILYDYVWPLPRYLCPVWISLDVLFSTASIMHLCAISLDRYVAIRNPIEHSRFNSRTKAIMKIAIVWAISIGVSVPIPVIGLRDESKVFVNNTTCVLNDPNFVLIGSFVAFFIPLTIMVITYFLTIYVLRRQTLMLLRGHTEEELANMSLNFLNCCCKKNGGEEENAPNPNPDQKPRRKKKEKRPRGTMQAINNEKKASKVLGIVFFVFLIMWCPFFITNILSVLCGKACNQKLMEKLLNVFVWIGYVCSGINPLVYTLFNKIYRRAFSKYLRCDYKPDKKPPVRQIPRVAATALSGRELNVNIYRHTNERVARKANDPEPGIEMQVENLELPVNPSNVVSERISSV

[6] = target: T6, 5-hydroxytryptamine receptor 2A (Rattus norvegicus, UniProt P14842); assay: Binding affinity against 5-hydroxytryptamine 2A receptor of rat pre-frontal cortex.
Summary of the method: (§1)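 Membranes incubated with [3H]ketanserin 0.5 nM final, 8 mg tissue/sample, 0.5 mL, 50 mM Tris HCl pH 7.7. Filtration through GF/B filters, then scintillation counting. […] Mean ± SEM of three determinations.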

NG108-15 [7] = assay: (§2) Quantitative effect on the [14C]guanidinium accumulation in NG 108-15 cells (mouse neuroblastoma and rat glioma hybrid cells); format: functional, cell-based; details: Murinae
[8] = target: Sodium-dependent serotonin transporter (Rattus norvegicus, UniProt P31652); assay: Binding affinity towards Serotonin transporter was determined in rat forebrain membrane; format: cell membranes
Summary of the method: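 Membranes stored at -80 °C. [3H]paroxetine 0.1 nM final, 2 mg tissue/sample, 2.0 mL, in 50 mM Tris HCl pH 7.4 with 120 mM NaCl and 5 mM KCl. Filters presoaked in 0.5% poly(ethylenimine). Mean ± SEM of three determinations.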

[9] = target: T4, Serotonin 3 (5-HT3) receptor; assay: Inhibition of [3H]granisetron binding to 5-hydroxytryptamine 3 receptor (5-HT 3 receptor) of rat cortex and hippocampus tissue; format: tissue-based
[10] = target: T3, Serotonin 3 (5-HT3) receptor (Rattus norvegicus); assay: Intrinsic efficacy against 5-hydroxytryptamine 3 receptor; A means pure agonist; format: functional; details: filed as agonist
Summary of the method: (§3)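 Mouse neuroblastoma × rat glioma NG 108-15 cells grown 2 days in DMEM; washed, then incubated 10 min at 37 °C in guanidinium buffer B (135 mM NaCl, 10 mM guanidinium, pH 7.4) with […] [14C]guanidinium, 10 μM substance P, 1 μM 5-HT where indicated, eight drug concentrations; ice-cold choline wash, NaOH lysis, scintillation counting. Triplicates; EC50 (agonists/partial agonists) or IC50 (antagonists).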

NG108-15 [11] = assay: Quantitative effect on the [14C]guanidinium accumulation in NG 108-15 cells.; format: functional, cell-based; details: Murinae; summary of the method: as §3
[12] = target: T2, 5-hydroxytryptamine receptor 1B; assay: Binding affinity against 5-hydroxytryptamine 1B receptor of rat striatum; format: tissue-based
Summary of the method: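 [3H]5-HT 2.3 nM final, 14 mg tissue/sample, 1.0 mL, in 50 mM Tris HCl pH 7.7 with 10 μM pargyline, 4 mM CaCl2 and 0.1% ascorbic acid. Filtration through GF/B filters, scintillation counting. […] Mean ± SEM of three determinations.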

[13] = target: T3, Serotonin 3 (5-HT3) receptor (Rattus norvegicus); assay: Intrinsic efficacy against 5-hydroxytryptamine 3 receptor; PA means partial agonist; format: functional; details: filed as partial agonist
Summary of the method: (§4)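 NG 108-15 cells grown 2 days, washed, then exposed 10 min at 37 °C to buffer containing 10 mM guanidinium, [14C]guanidinium, 10 μM substance P, and/or 1 μM 5-HT, with eight drug concentrations. Cells lysed in NaOH, then scintillation counting. EC50 for agonists, IC50 for antagonists. Triplicate per concentration.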

[14] = target: T5, 5-hydroxytryptamine receptor 2C; assay: Binding affinity against 5-hydroxytryptamine 2C receptor of rat cortex; format: tissue-based
[15] = target: T6, 5-hydroxytryptamine receptor 2A; assay: Binding affinity against 5-hydroxytryptamine 2A receptor of rat pre-frontal cortex; format: tissue-based; summary of the method: as §1
NG108-15 [16] = assay: as §2; format: functional, cell-based; details: Murinae; summary of the method: as §4; remark: listed apart in the source

T2 sequence (P28564 whole entry): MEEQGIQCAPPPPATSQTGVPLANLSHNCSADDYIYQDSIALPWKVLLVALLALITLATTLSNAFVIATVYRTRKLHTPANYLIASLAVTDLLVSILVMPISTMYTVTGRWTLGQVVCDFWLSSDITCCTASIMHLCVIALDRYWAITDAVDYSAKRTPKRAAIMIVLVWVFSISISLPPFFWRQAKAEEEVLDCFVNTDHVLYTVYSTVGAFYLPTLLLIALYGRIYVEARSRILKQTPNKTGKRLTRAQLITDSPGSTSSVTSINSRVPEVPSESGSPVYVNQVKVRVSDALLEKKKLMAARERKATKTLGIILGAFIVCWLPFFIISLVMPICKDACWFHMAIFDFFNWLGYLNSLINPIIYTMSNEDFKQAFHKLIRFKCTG
T6 sequence (P14842 whole entry): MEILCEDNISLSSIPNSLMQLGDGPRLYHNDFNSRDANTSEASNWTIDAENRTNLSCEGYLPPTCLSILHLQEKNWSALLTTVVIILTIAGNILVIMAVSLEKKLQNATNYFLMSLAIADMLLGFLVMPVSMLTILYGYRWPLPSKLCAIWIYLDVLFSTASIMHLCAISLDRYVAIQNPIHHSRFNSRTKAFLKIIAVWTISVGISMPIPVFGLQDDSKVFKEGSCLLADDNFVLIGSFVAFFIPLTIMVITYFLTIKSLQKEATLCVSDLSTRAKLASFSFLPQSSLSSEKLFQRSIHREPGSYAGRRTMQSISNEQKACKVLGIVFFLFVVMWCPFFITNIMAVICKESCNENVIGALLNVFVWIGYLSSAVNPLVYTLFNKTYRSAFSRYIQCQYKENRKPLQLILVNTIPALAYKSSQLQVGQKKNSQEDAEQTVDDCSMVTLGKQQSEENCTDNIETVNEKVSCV
Chain of Sodium-dependent serotonin transporter (P31652 whole entry): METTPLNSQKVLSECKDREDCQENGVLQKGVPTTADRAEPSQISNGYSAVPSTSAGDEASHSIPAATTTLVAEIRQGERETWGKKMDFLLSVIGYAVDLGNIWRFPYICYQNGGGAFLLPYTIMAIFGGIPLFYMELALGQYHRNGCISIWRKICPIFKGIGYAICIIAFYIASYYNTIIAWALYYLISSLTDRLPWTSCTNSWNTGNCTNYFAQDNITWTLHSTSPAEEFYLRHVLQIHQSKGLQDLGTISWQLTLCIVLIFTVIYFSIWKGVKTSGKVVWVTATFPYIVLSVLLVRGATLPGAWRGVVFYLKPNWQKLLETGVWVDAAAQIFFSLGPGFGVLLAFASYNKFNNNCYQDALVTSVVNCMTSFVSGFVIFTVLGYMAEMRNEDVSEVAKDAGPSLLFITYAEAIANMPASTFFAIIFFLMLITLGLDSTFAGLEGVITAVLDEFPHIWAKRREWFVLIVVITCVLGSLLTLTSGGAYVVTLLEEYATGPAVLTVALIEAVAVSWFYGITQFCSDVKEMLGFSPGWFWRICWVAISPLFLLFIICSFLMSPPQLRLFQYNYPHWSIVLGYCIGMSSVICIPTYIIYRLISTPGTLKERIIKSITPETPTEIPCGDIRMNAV

CN1CCN(c2nc3ccccc3c3c2CCc2sccc2-3)CC1
Ki [1]: 12000 nM | Ki [2]: 1500 nM | Intrinsic efficacy [3]: Antagonist | Ki [4]: 5.7 nM | Ki [5]: 420000 nM | Ki [6]: 3100 nM | IC50 (NG108-15 [7]): 62 nM | Ki [8]: 4600 nM

CN1CCN(c2nc3ccccc3c3c2CC2CCC3C2)CC1 (stereo not drawn)
Intrinsic efficacy [3]: Antagonist | IC50 (NG108-15 [7]): 8 nM

c1ccc2c(c1)ccc1c(N3CCOCC3)nccc12
Ki [9]: 4900 nM

CN1CCN(c2nc3ccccc3c3c2CSc2ccccc2-3)CC1
Ki [4]: 19 nM

CCCCOC(=O)c1c(N2CCN(C)CC2)nc2cccc3c2c1-c1ccccc1-3
Ki [9]: 78 nM

NCCc1c[nH]c2ccc(O)cc12 [SEROTONIN]
Intrinsic efficacy [10]: Agonist | EC50 (NG108-15 [11]): 298 nM

CN1CCN(c2nc3ccccc3c3c2CCc2ccccc2-3)CC1
Intrinsic efficacy [3]: Antagonist | Ki [9]: 4.2 nM | IC50 (NG108-15 [7]): 4.6 nM

CN1CCN(c2nc3ccccc3c3c2C(=O)c2ccccc2-3)CC1
Intrinsic efficacy [3]: Antagonist | Ki [9]: 20 nM | IC50 (NG108-15 [7]): 139 nM

CN1CCN(c2cc3c4c(cccc4n2)-c2ccccc2-3)CC1
Ki [1]: 24000 nM | Ki [12]: 640 nM | Intrinsic efficacy [13]: Partial agonist | Ki [9]: 1.8 nM | Ki [14]: > 10000 nM | Ki [15]: 13000 nM | EC50 (NG108-15 [16]): 12 nM | Ki [8]: 1600 nM

CN1CCN(c2nc3c(c4c2CSc2ccccc2-4)CCCC3)CC1
Ki [9]: 2700 nM

CN1CCN(c2nc3ccccc3c3c2CCCC3)CC1
Intrinsic efficacy [13]: Partial agonist | EC50 (NG108-15 [16]): 0.25 nM

CN1CCN(c2nc3ccccc3c3c2ccc2ccccc23)CC1
Ki [4]: 46 nM

c1ccc2nc(N3CCNCC3)ccc2c1
Intrinsic efficacy [10]: Agonist

CN1CCN(c2nc3c(c4c2CCc2ccccc2-4)CCCC3)CC1
Ki [9]: 2300 nM

CN1C2CCCC1CC(NC(=O)c1nn(C)c3ccccc13)C2 (stereo not drawn)
Intrinsic efficacy [3]: Antagonist

CCCN(CCC)C(=O)c1c(N2CCN(C)CC2)nc2cccc3c2c1-c1ccccc1-3
Intrinsic efficacy [13]: Partial agonist | Ki [9]: 3 nM

c1ccc2c(c1)CCc1c(N3CCOCC3)nc3ccccc3c1-2
Ki [4]: > 5300 nM

CN1CCN(c2nccc3c2CCc2ccccc2-3)CC1
Intrinsic efficacy [10]: Agonist | Ki [9]: 16 nM | EC50 (NG108-15 [16]): 7 nM

CN1CCN(c2nc3ccccc3c(-c3ccccc3)c2COC(=O)c2ccccc2)CC1
Ki [1]: 4100 nM | Ki [12]: 7600 nM | Intrinsic efficacy [3]: Antagonist | Ki [9]: 8.8 nM | Ki [14]: 31 nM | Ki [15]: > 10000 nM | IC50 (NG108-15 [7]): 9 nM | Ki [8]: 1100 nM

CN1CCN(c2ccnc3c2ccc2ccccc23)CC1
Ki [9]: 490 nM

CN1CCN(c2cc(C34C[C@H]5C[C@@H](C3)C[C@@H](C4)C5)c3ccccc3n2)CC1
Intrinsic efficacy [3]: Antagonist | Ki [9]: 80 nM | IC50 (NG108-15 [7]): 80 nM

CN1CCN(c2nccc3c2ccc2ccccc23)CC1
Intrinsic efficacy [10]: Agonist | Ki [9]: 29 nM | EC50 (NG108-15 [16]): 30 nM

CN1CCN(c2nc3ccccc3c3c2CCC2CCCCC32)CC1 (stereo not drawn)
Intrinsic efficacy [3]: Antagonist | Ki [4]: 29 nM | IC50 (NG108-15 [7]): 250 nM

CN1CCN(c2nc3ccccc3c3ccccc23)CC1
Intrinsic efficacy [10]: Agonist | EC50 (NG108-15 [16]): 10 nM

CCOC(=O)c1c(N2CCN(C)CC2)nc2cccc3c2c1-c1ccccc1-3
Ki [9]: 3.9 nM
